Measured values as given in ChEMBL document CHEMBL1125639, “Synthesis and resolution of (+-)-7-chloro-8-hydroxy-1-(3'-iodophenyl)-3-methyl-2,3,4,5-tetrahydro- 1H-3- benzazepine (TISCH): a high affinity and selective iodinated ligand for CNS D1 dopamine receptor” (J Med Chem, 1991).
“And” between values parts separate entries of the source, which are not always exact repeats. Equal entries are not always repeated.

Key:
[1] = test system: Rattus norvegicus; experiment: Biodistribution ratio measured as the ratio of compound present in brain to that of blood at 30 minutes after intravenous injection; assay type: ADME, organism-based; conditions: 0.5 h
Summary of the method: (§1)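 Male Sprague-Dawley rats (225-300 g) given 0.2 mL saline containing [125I]-labeled ligand (2-5 μCi, ~2200 Ci/mmol) via femoral vein under ether anesthesia; sacrificed at set times by cardiac excision. Brain and blood weighed and gamma-counted against diluted injectate; ratio taken from % dose/gram values, 3 rats per time point.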

[2] = test system: Rattus norvegicus; experiment: Biodistribution of compound in rats brain after an intravenous injection was measured at 30 min; assay type: ADME, organism-based; conditions: in vivo, 0.5 h
Summary of the method: (§2)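 Rats (male Sprague-Dawley, 225-300 g) given the 125I ligand (2-5 μCi, ~2200 Ci/mmol) in 0.2 mL saline via the femoral vein under ether anesthesia, then killed at set times. Whole brain removed, weighed and gamma-counted. % dose/organ is taken against diluted injectate aliquots. Mean of 3 rats ± std dev.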

[3] = test system: Rattus norvegicus; experiment: Biodistribution of compound in rats brain after an intravenous injection was measured at 4 hr; assay type: ADME, organism-based; conditions: in vivo; summary of the method: as §2
[4] = test system: Rattus norvegicus; experiment: Biodistribution of compound in rats heart after an intravenous injection was measured at 1 hr; assay type: ADME, organism-based; conditions: in vivo
Summary of the method: (§3)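 Male Sprague-Dawley rats (225-300 g), free access to food and water. Under ether anesthesia, given 0.2 mL saline containing 125I-labelled ligand (2-5 μCi, ~2200 Ci/mmol) into the femoral vein. Killed by cardiac excision at set times. Organs removed, weighed and gamma-counted. % dose/organ is taken against diluted injectate aliquots, with blood and muscle assumed to be 7% and 40% of body weight. Mean of 3 rats ± std dev.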

[5] = test system: Rattus norvegicus; experiment: Biodistribution of compound in rats heart after an intravenous injection was measured at 24 hr; assay type: ADME, organism-based; conditions: in vivo; summary of the method: as §3
[6] = test system: Rattus norvegicus; experiment: Biodistribution of compound in rats heart after an intravenous injection was measured at 2 min; assay type: ADME, organism-based; conditions: in vivo; summary of the method: as §3
[7] = test system: Rattus norvegicus; experiment: Biodistribution of compound in rats heart after an intravenous injection was measured at 30 min; assay type: ADME, organism-based; conditions: in vivo, 0.5 h; summary of the method: as §3
[8] = test system: Rattus norvegicus; experiment: Biodistribution of compound in rats heart after an intravenous injection was measured at 4 hr; assay type: ADME, organism-based; conditions: in vivo; summary of the method: as §3
[9] = test system: Rattus norvegicus; experiment: Biodistribution of compound in rats kidney after an intravenous injection was measured at 2 min; assay type: ADME, organism-based; conditions: in vivo; summary of the method: as §3
[10] = test system: Rattus norvegicus; experiment: Biodistribution of compound in rats kidney after an intravenous injection was measured at 30 min; assay type: ADME, organism-based; conditions: in vivo, 0.5 h; summary of the method: as §3
[11] = test system: Rattus norvegicus; experiment: Biodistribution of compound in rats kidney after an intravenous injection was measured at 4 hr; assay type: ADME, organism-based; conditions: in vivo; summary of the method: as §3
[12] = test system: Rattus norvegicus; experiment: Biodistribution of compound in rats liver after an intravenous injection was measured at 1 hr; assay type: ADME, organism-based; conditions: in vivo; summary of the method: as §3
[13] = test system: Rattus norvegicus; experiment: Biodistribution of compound in rats liver after an intravenous injection was measured at 24 hr; assay type: ADME, organism-based; conditions: in vivo; summary of the method: as §3
[14] = test system: Rattus norvegicus; experiment: Biodistribution of compound in rats liver after an intravenous injection was measured at 2 min; assay type: ADME, organism-based; conditions: in vivo; summary of the method: as §3
[15] = test system: Rattus norvegicus; experiment: Biodistribution of compound in rats liver after an intravenous injection was measured at 30 min; assay type: ADME, organism-based; conditions: in vivo, 0.5 h; summary of the method: as §3
[16] = test system: Rattus norvegicus; experiment: Biodistribution of compound in rats liver after an intravenous injection was measured at 4 hr; assay type: ADME, organism-based; conditions: in vivo; summary of the method: as §3
[17] = test system: Rattus norvegicus; experiment: Biodistribution of compound in rats lung after an intravenous injection was measured at 1 hr; assay type: ADME, organism-based; conditions: in vivo; summary of the method: as §3
[18] = test system: Rattus norvegicus; experiment: Biodistribution of compound in rats lung after an intravenous injection was measured at 24 hr; assay type: ADME, organism-based; conditions: in vivo; summary of the method: as §3
[19] = test system: Rattus norvegicus; experiment: Biodistribution of compound in rats lung after an intravenous injection was measured at 2 min; assay type: ADME, organism-based; conditions: in vivo; summary of the method: as §3
[20] = test system: Rattus norvegicus; experiment: Biodistribution of compound in rats lung after an intravenous injection was measured at 30 min; assay type: ADME, organism-based; conditions: in vivo, 0.5 h; summary of the method: as §3
[21] = test system: Rattus norvegicus; experiment: Biodistribution of compound in rats lung after an intravenous injection was measured at 4 hr; assay type: ADME, organism-based; conditions: in vivo; summary of the method: as §3
[22] = test system: Rattus norvegicus; experiment: Biodistribution of compound in rats spleen after an intravenous injection was measured at 4 hr; assay type: ADME, organism-based; conditions: in vivo; summary of the method: as §3
[23] = test system: Rattus norvegicus; experiment: Biodistribution of compound in rats thyroid after an intravenous injection was measured at 1 hr; assay type: ADME, organism-based, Thyroid gland; conditions: in vivo; summary of the method: as §3
[24] = test system: Rattus norvegicus; experiment: Biodistribution of compound in rats thyroid after an intravenous injection was measured at 24 hr; assay type: ADME, organism-based, Thyroid gland; conditions: in vivo
Summary of the method: (§4)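 Male Sprague-Dawley rats (225-300 g), free access to food and water; under ether anesthesia, 0.2 mL saline containing [125I]-labeled ligand (2-5 μCi, ~2200 Ci/mmol) injected into femoral vein; killed by cardiac excision under ether at set times. […] removed, weighed, gamma-counted; % dose/organ from comparison with diluted aliquots of injectate; mean of 3 rats ± std dev.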

[25] = test system: Rattus norvegicus; experiment: Biodistribution of compound in rats thyroid after an intravenous injection was measured at 2 min; assay type: ADME, organism-based, Thyroid gland; conditions: in vivo; summary of the method: as §4
[26] = test system: Rattus norvegicus; experiment: Biodistribution of compound in rats thyroid after an intravenous injection was measured at 30 min; assay type: ADME, organism-based, Thyroid gland; conditions: in vivo, 0.5 h; summary of the method: as §4
[27] = test system: Rattus norvegicus; experiment: Biodistribution of compound in rats thyroid after an intravenous injection was measured at 4 hr; assay type: ADME, organism-based, Thyroid gland; conditions: in vivo; summary of the method: as §4
[28] = Biodistribution ratio measured as the ratio of compound present in brain to that of blood at 4 hr after intravenous injection; assay type: ADME, organism-based; conditions: rat; summary of the method: as §1

CN1CCc2cc(Cl)c(O)cc2[C@@H](c2cccc(I)c2)C1
Biodistribution [1]: 12.7% | Biodistribution [2]: 0.798 | Biodistribution [3]: 0.102 | Biodistribution [4]: 0.088 | Biodistribution [5]: 0.001 | Biodistribution [6]: 1.14 | Biodistribution [7]: 0.137 | Biodistribution [8]: 0.014 | Biodistribution [9]: 4.92 | Biodistribution [10]: 0.945 | Biodistribution [11]: 0.476 | Biodistribution [12]: 9.814 | Biodistribution [13]: 3.84 | Biodistribution [14]: 15.78 | Biodistribution [15]: 11.45 | Biodistribution [16]: 7.638 | Biodistribution [17]: 0.621 | Biodistribution [18]: 0.012 | Biodistribution [19]: 10.18 | Biodistribution [20]: 1.24 | Biodistribution [21]: 0.122 | Biodistribution [22]: 0.015 | Biodistribution [23]: 0.059 | Biodistribution [24]: 0.268 | Biodistribution [25]: 0.121 | Biodistribution [26]: 0.042 and 0.042% | Biodistribution [27]: 0.118 | Kp at 4 h [28]: 5.23
